Source: ChEMBL document CHEMBL1909531, “Mitochondrial respiration inhibitors suppress protein translation and hypoxic signaling via the hyperphosphorylation and inactivation of translation initiation factor eIF2α and elongation factor eEF2” (J Nat Prod, 2011)
Activity calls are given as the source filed them.

How the values were obtained:
[1] = molecular target: Serine/threonine-protein kinase mTOR (Homo sapiens) (UniProt P42345); test: Inhibition of mTOR in human T47D cells assessed as eEF2 hyperphosphorylation on Ser 56 at 0.1 to 1 uM after 30 mins by Western blotting; format: cell-based
In short: (§1)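 0.8 × 10^6 cells per well exposed for 30 min at 37 °C, 5% CO2, in DMEM/F12 with 5% FBS. Cells washed with cold DPBS and lysed in modified RIPA (pH 7.6) with protease and phosphatase inhibitors. 40 µg protein run on 4–20% SDS-PAGE and blotted. Phospho-site-specific primary antibodies at 1:1,000, HRP anti-rabbit IgG, chemiluminescence on film.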

T47D [2] = test: Reduction in ATP level in human T47D cells after 72 hrs by HPLC-UV analysis; format: functional, cell-based
In short: (§2)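 5 × 10^5 cells per well seeded in DMEM/F12 with 10% FBS. After 24 h, half the medium replaced with serum-free DMEM/F12 containing compound. After exposure, cells washed in cold DPBS and extracted with cold 0.4 M perchloric acid, then neutralized with K2CO3. ATP quantified by reversed-phase C18 HPLC-UV using 50 mM potassium phosphate pH 6.0/MeOH at 0.7 mL/min.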

[3] = molecular target: Serine/threonine-protein kinase mTOR (Homo sapiens) (UniProt P42345); test: Inhibition of mTOR-mediated 4E-BP1 phosphorylation on Thr 37/46 in human MDA-MB-231 cells at 0.1 to 1 uM after 30 mins by Western blotting; format: cell-based; in short: as §1
[4] = molecular target: Serine/threonine-protein kinase mTOR (Homo sapiens) (UniProt P42345); test: Inhibition of mTOR in human MDA-MB-231 cells assessed as eIF2alpha hyperphosphorylation on Ser 51 at 0.1 to 1 uM after 30 mins by Western blotting; format: cell-based; in short: as §1
MDA-MB-231 [5] = test: Reduction in ATP level in human MDA-MB-231 cells after 72 hrs by HPLC-UV analysis; format: functional, cell-based; in short: as §2
T47D [6] = test: Antiproliferative activity against human T47D cells assessed as cell viability at 0.01 to 0.1 uM after 72 hrs by SRB assay; format: functional
In short: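 T47D cells grown in DMEM/F12 with 10% FBS and penicillin/streptomycin, then exposed for 72 h in a parallel 96-well viability study. Cells fixed in the wells with no aspiration or wash, stained by sulforhodamine B, and read by OD. % inhibition = [1 − (OD treated/OD medium control)] × 100.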

T47D [7] = test: Reduction in ATP level in human T47D cells at 0.01 to 0.1 uM after 72 hrs by HPLC-UV analysis; format: functional, cell-based; in short: as §2
MDA-MB-231 [8] = test: Reduction in ATP level in human MDA-MB-231 cells at 0.01 to 0.1 uM after 48 hrs by HPLC-UV analysis; format: functional, cell-based; in short: as §2
[9] = molecular target: Serine/threonine-protein kinase mTOR (Homo sapiens) (UniProt P42345); test: Inhibition of mTOR in human MDA-MB-231 cells assessed as eEF2 hyperphosphorylation on Ser 56 at 0.1 to 1 uM after 30 mins by Western blotting; format: cell-based; in short: as §1
[10] = molecular target: Serine/threonine-protein kinase mTOR (Homo sapiens) (UniProt P42345); test: Inhibition of mTORC1-mediated rpS6 phosphorylation on Ser 235/236 in human T47D cells at 0.1 to 1 uM after 30 mins by Western blotting; format: cell-based; in short: as §1
T47D [11] = test: Inhibition of cellular respiration in human T47D cells assessed as rate of oxygen consumption at 0.001 to 0.1 uM; format: functional, cell-based
In short: (§3)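 Whole-cell oxygen consumption measured with a Clarke-type oxygen electrode during a concentration-response series. Cells in serum-free DMEM/F12 medium at 30 °C.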

MDA-MB-231 [12] = test: Inhibition of cellular respiration in human MDA-MB-231 cells assessed as rate of oxygen consumption; format: functional, cell-based; in short: as §3
[13] = molecular target: Serine/threonine-protein kinase mTOR (Homo sapiens) (UniProt P42345); test: Inhibition of mTOR-mediated 4E-BP1 phosphorylation on Thr 37/46 in human T47D cells at 0.1 to 1 uM after 30 mins by Western blotting; format: cell-based; in short: as §1
T47D [14] = test: Reduction in ATP level in human T47D cells after 48 hrs by HPLC-UV analysis; format: functional, cell-based; in short: as §2
[15] = molecular target: Serine/threonine-protein kinase mTOR (Homo sapiens) (UniProt P42345); test: Inhibition of mTORC1-mediated eIF4E phosphorylation on Ser 209 in human T47D cells at 0.1 to 1 uM after 30 mins by Western blotting; format: cell-based; in short: as §1
[16] = molecular target: Serine/threonine-protein kinase mTOR (Homo sapiens) (UniProt P42345); test: Inhibition of mTOR-mediated rpS6 phosphorylation on Ser 235/236 in human MDA-MB-231 cells at 0.1 to 1 uM after 30 mins by Western blotting; format: cell-based; in short: as §1
[17] = molecular target: Serine/threonine-protein kinase mTOR (Homo sapiens) (UniProt P42345); test: Inhibition of mTOR-mediated eIF4E phosphorylation on Ser 209 in human MDA-MB-231 cells at 0.1 to 1 uM after 30 mins by Western blotting; format: cell-based; in short: as §1
[18] = molecular target: Serine/threonine-protein kinase mTOR (Homo sapiens) (UniProt P42345); test: Inhibition of mTOR in human T47D cells assessed as eIF2alpha hyperphosphorylation on Ser 51 at 0.1 to 1 uM after 30 mins by Western blotting; format: cell-based; in short: as §1
[19] = molecular target: T1, Hypoxia inducible factors; HIF-1-alpha, HIF-2-alpha (Homo sapiens, UniProt Q16665+Q99814); test: Inhibition of HIF1-mediated induction of VEGF mRNA expression in hypoxia-stimulated human T47D cells at 0.3 to 3 uM after 16 hrs by RT-PCR analysis; format: cell-based
T47D [20] = test: Antiproliferative activity against human T47D cells assessed as cell viability by SRB assay; format: functional, cell-based
In short: (§4)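 Cells grown in DMEM/F12 with 10% FBS, penicillin and streptomycin; 96-well viability assay, 2-day or 6-day exposure, with medium (5% FBS) and compound renewed after 3 days in the 6-day study. Read by optical density; % inhibition = [1 − (ODtreated/ODcontrol)] × 100 versus medium control.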

MDA-MB-231 [21] = test: Antiproliferative activity against human MDA-MB-231 cells assessed as cell viability by SRB assay; format: functional, cell-based; in short: as §4
T47D [22] = test: Inhibition of HIF1alpha protein accumulation under hypoxic condition in human T47D cells at 3 uM after 4 hrs by Western blot analysis; format: functional, cell-based
T47D [23] = test: Inhibition of 1, 10-phenanthroline-induced HIF1alpha protein accumulation in human T47D cells at 3 uM after 4 hrs by Western blot analysis; format: functional, cell-based
[24] = molecular target: T1, Hypoxia inducible factors; HIF-1-alpha, HIF-2-alpha; test: Inhibition of HIF1-mediated induction of VEGF mRNA expression in human T47D cells at 3 uM after 16 hrs by RT-PCR analysis under normoxic condition; format: cell-based
[25] = molecular target: T1, Hypoxia inducible factors; HIF-1-alpha, HIF-2-alpha; test: Inhibition of HIF1-mediated induction of Glut-1 mRNA expression in hypoxia-stimulated human T47D cells at 0.3 to 3 uM after 16 hrs by RT-PCR analysis; format: cell-based
[26] = molecular target: T1, Hypoxia inducible factors; HIF-1-alpha, HIF-2-alpha; test: Inhibition of HIF1-mediated induction of secreted VEGF protein in human T47D cells at 3 uM after 16 hrs by ELISA under normoxic condition; format: cell-based
[27] = molecular target: T1, Hypoxia inducible factors; HIF-1-alpha, HIF-2-alpha; test: Inhibition of HIF1-mediated induction of cellular VEGF protein in hypoxia-stimulated human T47D cells at 0.3 uM after 16 hrs by ELISA; format: cell-based
T47D [28] = test: Inhibition of cellular respiration in human T47D cells at 1 uM by oxygen consumption assay; format: functional
In short: (§5)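 Oxygen consumption of intact T47D cells measured with a Clark-type electrode, in serum-free DMEM/F12 at 30 °C.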

T47D [29] = test: Ratio of IC50 for 1, 10-phenanthroline-induced HIF1 activation in human T47D cells to IC50 for hypoxia-induced HIF1 activation in human T47D cells; format: cell-based
[30] = molecular target: T1, Hypoxia inducible factors; HIF-1-alpha, HIF-2-alpha; test: Inhibition of HIF1-mediated induction of secreted VEGF protein in hypoxia-stimulated human T47D cells at 0.3 uM after 16 hrs by ELISA; format: cell-based
[31] = molecular target: T1, Hypoxia inducible factors; HIF-1-alpha, HIF-2-alpha; test: Inhibition of HIF1-mediated induction of cellular VEGF protein in human T47D cells at 3 uM after 16 hrs by ELISA under normoxic condition; format: cell-based
T47D [32] = test: Inhibition of 1, 10-phenanthroline-induced HIF1beta protein accumulation in human T47D cells at 3 uM after 4 hrs by Western blot analysis; format: functional, cell-based
[33] = molecular target: T1, Hypoxia inducible factors; HIF-1-alpha, HIF-2-alpha; test: Inhibition of HIF1-mediated induction of cellular VEGF protein in hypoxia-stimulated human T47D cells at 3 uM after 16 hrs by ELISA; format: cell-based
T47D [34] = test: Inhibition of cellular respiration in human T47D cell at 0.03 to 1 uM by oxygen consumption assay; format: functional, cell-based; in short: as §5
[35] = molecular target: T1, Hypoxia inducible factors; HIF-1-alpha, HIF-2-alpha; test: Inhibition of 1, 10-phenanthroline-induced HIF1 activation in human T47D cells after 16 hrs by HRE3-TK-luciferase reporter gene assay; format: cell-based
T47D [36] = test: Inhibition of HIF1beta protein accumulation under hypoxic condition in human T47D cells at 3 uM after 4 hrs by Western blot analysis; format: functional, cell-based
[37] = molecular target: T1, Hypoxia inducible factors; HIF-1-alpha, HIF-2-alpha; test: Inhibition of HIF1-mediated induction of secreted VEGF protein in hypoxia-stimulated human T47D cells at 3 uM after 16 hrs by ELISA; format: cell-based
[38] = molecular target: T1, Hypoxia inducible factors; HIF-1-alpha, HIF-2-alpha; test: Inhibition of hypoxia-induced HIF1 activation in human T47D cells after 16 hrs by HRE3-TK-luciferase reporter gene assay; format: cell-based
In short: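 T47D cells carrying the pHRE3-TK-Luc reporter, grown in DMEM/F12 with 10% FBS; HIF-1 induced by hypoxia (1% O2). Activity reported as % inhibition of the induced control, calculated as [1 − (treated/control)] × 100.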

[39] = molecular target: T1, Hypoxia inducible factors; HIF-1-alpha, HIF-2-alpha; test: Inhibition of HIF1-mediated induction of Glut-1 mRNA expression in human T47D cells at 3 uM after 16 hrs by RT-PCR analysis under normoxic condition; format: cell-based
PC-3 = test: Antiproliferative activity against human PC3 cells assessed as cell viability by SRB assay; format: functional, cell-based; in short: as §4

C=C(C)[C@H]1Cc2c(ccc3c2O[C@@H]2COc4cc(OC)c(OC)cc4[C@@H]2C3=O)O1 [ROTENONE]
inactive: inhibition [3] | inhibition [10] | inhibition [13] | inhibition [15] | inhibition [16] | inhibition [17]
active: Activity [1] | Activity (T47D [2]) Dose-dependent effect | Activity [4] | Activity (MDA-MB-231 [5]) Dose-dependent effect | Activity (T47D [7]) | Activity (MDA-MB-231 [8]) | Activity [9] | inhibition (T47D [11]) | inhibition (MDA-MB-231 [12]) Dose-dependent effect | Activity (T47D [14]) | inhibition [18]
50%: Activity (T47D [6])

CC(C)=CC(=O)O[C@@H]1CC[C@]2(C)[C@H]3CC[C@]45C[C@]4(CC[C@@H]5[C@@H]4C[C@H]([C@@H]5OC5(C)C)OC4O)[C@]3(C)[C@H](O)C[C@H]2C1(C)C (stereo not given in full) [SKIMMIAREPIN C]
active: inhibition [19] | Activity (T47D [20]) | inhibition (T47D [22]) | inhibition [25] | inhibition [27] | inhibition [30] | inhibition [33] | inhibition (T47D [34]) Dose-dependent effect | inhibition [37] | Activity (PC-3)
inactive: Activity (MDA-MB-231 [21]) | inhibition (T47D [23]) | inhibition [24] | inhibition [26] | inhibition [31] | inhibition (T47D [32]) | inhibition (T47D [36]) | inhibition [39]
0.068 µM: IC50 [38]
75%: inhibition at 1 µM (T47D [28])
80: Ratio IC50 (T47D [29])
5.6 µM: IC50 [35]
